# The list is not random: actives were taken first. Their share in the collection is about 2.2%.
# EBI2 block: antagonists of human EBI2 receptor. P32249. EBI2 beta-arrestin recruitment, luminescence, 7a,25-OHC stimulated. inhibition, % at 5 µM. actives 0.81% (n = 360,000); in the data active means inhibition above about 38%;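 further: enzyme fragment complementation signal reports receptor beta-arrestin coupling in cells; 0% = agonist plus DMSO wells and 100% = wells without agonist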
# CCR6 antagonist: antagonists of human CCR6 receptor; inhibition, % at 20 µM; CHO-K1 CCR6 PathHunter beta-arrestin, luminescence, CCL20-stimulated; AID 493098; actives 0.49% (n = 340,000); P51684;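 active means compounds whose inhibition of the agonist-driven luminescence signal at 20 µM reaches about 50%, limit read from the data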;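 further: cells stimulated with CCL20 at 14 nM final; plate controls were DMSO with CCL20 for no effect and DMSO without agonist for full effect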
# Target sequence (P51684 whole entry, looked up): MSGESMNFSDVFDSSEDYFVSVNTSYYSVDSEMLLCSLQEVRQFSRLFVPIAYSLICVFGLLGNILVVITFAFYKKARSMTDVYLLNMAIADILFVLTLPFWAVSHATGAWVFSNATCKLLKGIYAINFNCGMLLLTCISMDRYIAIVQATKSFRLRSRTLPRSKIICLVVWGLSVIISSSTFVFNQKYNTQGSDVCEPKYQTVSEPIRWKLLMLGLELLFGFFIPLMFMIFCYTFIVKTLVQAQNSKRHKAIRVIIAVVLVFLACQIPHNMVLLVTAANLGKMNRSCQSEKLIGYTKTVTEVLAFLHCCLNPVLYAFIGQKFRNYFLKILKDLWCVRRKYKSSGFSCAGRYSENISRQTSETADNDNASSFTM
# APJ antagonist: blocks the human apelin receptor APJ; P35414; CHO-K1 APJ beta-arrestin complementation, luminescence; inhibition, % at 20 µM; actives 0.32% (n = 330,000); AID 2521;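 active means inhibition above about 40% at 20 µM, limit read from the data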;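 further: cells challenged with 10 nM apelin-13 agonist together with compound; plate controls were apelin-13 plus DMSO wells for no effect and DMSO wells lacking apelin-13 for full effect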
# APJ ag: agonists of human APJ apelin receptor; P35414; CHO-K1 APJ PathHunter beta-arrestin, luminescence; 0% DMSO wells, 100% apelin; AID 2520; actives 0.11% (n = 330,000); activation, % at 20 µM;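 active means activation more than six SD over the plate average, tested at 20 µM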;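 further: 0% = DMSO alone and 100% = apelin-13 at 10 nM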
#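 system = engineered CHO-K1 APJ arrestin reporter cells | input = 1000 cells per well | timing = overnight seeding, 90 min compound at 25 °C, 1 h detection | measured by = enzyme-fragment complementation luminescence | read-out = beta-arrestin recruitment to APJ as agonist activity, luminescent signal | control set = negative DMSO alone, positive Apelin-13 at 10 nM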
# CXCR6 block: CXCR6 (human) receptor inhibition | O00574 | CHO-K1 PathHunter CXCR6 beta-arrestin, luminescence | inhibition, % at 20 µM | actives 0.36% (n = 360,000) | AID 602244; in the data active means inhibition above about 34%, passing the limit was not always enough;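 further: antagonist mode with CXCL16 agonist at 10 nM final; 0% = 10 nM CXCL16 with DMSO and 100% = unstimulated wells without agonist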
# m5-HT2A agonist: mouse HTR2A agonism via beta-arrestin recruitment. CHO-K1 mHTR2A beta-arrestin complementation, luminescence; percent of 30 µM serotonin response. actives 0.66% (n = 360,000). P35363. activation, % at 7.6 µM;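 active means activation above a run cutoff, the mean activation of all tested compounds plus 3 SD, cut at about 14% in these data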;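 further: 0% = plate median of compound wells and 100% = 30 µM serotonin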
# MOR ag counter: counter-screen for mouse HTR2A agonists: human mu opioid receptor agonists | shares compounds with m5-HT2A agonist | U2OS OPRM1 beta-arrestin PathHunter, luminescence; DMSO 0%, DAMGO 9.3 µM 100% | AID 624380 | activation, % at 9.3 µM | actives 5.3% (n = 2,300);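 active means mean activation above the mean of DMSO-only wells plus 3 SD, cut at about 0.5% in these data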
# HTR2A ag conf: mouse HTR2A agonism confirmed; shares compounds with m5-HT2A agonist; CHO-K1 PathHunter beta-arrestin recruitment, luminescence; DMSO 0%, 30 µM serotonin 100%; activation, % at 7.6 µM; actives 19% (n = 2,300);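 active means mean activation across triplicates above the hit threshold derived in the original primary screen, cut at about 15% in these data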
# * = called active by the depositor; · = no result given.
SMILES,EBI2 block,CCR6 antagonist,APJ antagonist,APJ ag,CXCR6 block,m5-HT2A agonist,MOR ag counter,HTR2A ag conf
CCc1nc2c(OCc3ccc(C(F)(F)F)cc3)cccn2c1N(C)C(=O)c1ccncc1,-5,·,·,·,-4,-5,·,·
C[C@@H]1CN([C@H](C)CO)C(=O)CCCn2cc(nn2)CO[C@H]1CN(C)S(=O)(=O)c1cccc(C#N)c1,-10,·,·,·,-1,-2,·,·
Cc1cccc(NC(=O)CN(c2ccc(C(C)C)cc2)S(=O)(=O)c2c(C)nn(C)c2C)n1,-2,10,-2,-2,9,16*,-1,-2
Cc1cc(N(CN2CCCC2=O)C(=O)c2ccccc2)no1,-2,2,3,-4,4,19*,0,-4
O=C(O)C1C2C=CC(C2)C1C(=O)NCc1cccc(Cl)c1 (stereo not given),-1,-3,8,0,6,4,·,·
COc1ccc([C@H]2CC(=O)C=C(c3cccc(Br)c3)C2)cc1OC,36,13,12,-5,-4,-4,·,·
O=C(CCN1C(=O)/C(=C/c2ccccc2Cl)SC1=S)NNC(=O)c1cccnc1,4,-1,-3,5,3,2,·,·
O=C(O)c1cccc(NC(=O)c2ccc3c(c2)C(=O)N(Cc2ccco2)C3=O)c1,-6,12,6,-2,0,-1,·,·
OC[C@@H]1CN(Cc2cccnc2)C[C@H](n2cnc3c(N4CCN(c5ccccc5)CC4)ncnc32)O1,12,·,·,·,1,-7,·,·
CC1=C(C(=O)OC2CCCCCC2)C(c2ccc(C)o2)C2=C(CCCC2=O)N1 (stereo not given),13,25,10,1,6,-10,·,·
CC(C)CSCC1OC(n2cnc3c(N)nccc32)C(O)C1O (stereo not given),-5,·,·,·,-2,-3,·,·
CCN(CC)CCNC(=O)c1ccc(NC(=O)c2ccc(-n3cncn3)c([N+](=O)[O-])c2)cc1,-11,·,·,·,-3,5,·,·
O=[N+]([O-])c1ccccc1CN1CCN(c2ncccn2)CC1,6,8,-5,-2,8,6,·,·
O=C(CC1Oc2ccccc2NC1=O)NCc1ccccc1 (stereo not given),2,-2,-6,1,3,1,·,·
Cc1csc(=O)n1CC(=O)OCC(=O)NNC(=O)c1ccc([N+](=O)[O-])cc1,-4,11,-30,5,2,15*,0,1
c1ccc(Oc2ncnc3ccccc23)cc1,-13,2,·,·,6,16*,-1,-4
Fc1cccc(CN2CCN(c3ncccn3)CC2)c1,-23,-5,-10,-3,-6,41*,-1,113*
Cc1nc2ccccc2c(=O)n1/N=C/c1cccnc1,5,3,8,1,1,15*,-1,-1
CCc1nc2c(OCc3ccc(F)c(F)c3)cccn2c1N(C)C(=O)c1cccs1,4,·,·,·,8,2,·,·
C1=CC2CC1CC2CN1CCN(c2ccccc2)CC1 (stereo not given),7,2,6,-2,-2,15*,0,57*
CCCCOCCCNC(=O)C[C@@H]1C[C@@]2(C(=O)OCC)CCC=C2N(Cc2cccc3ccccc23)C1=O,14,·,·,·,17,1,·,·
COc1ccc(C(=O)OCc2ccc(C)cc2)cc1S(=O)(=O)N1CCOCC1,6,8,-17,-2,3,18*,0,-3
COc1ccc(N=Nc2cc(C)ccc2O)cc1,12,14,6,-3,12,1,·,·
Cc1ccccc1CNC(=O)c1[nH]c(C(F)(F)F)nc1-c1ccccc1,4,·,·,·,4,1,·,·
O=C(COC(=O)c1ccc(F)cc1F)Nc1ccc2c(c1)OCO2,-5,·,·,·,-15,-1,·,·
OCC[C@@H]1C[C@H](O)[C@@H](O)[C@@]2(OCCCc3cc(C(F)(F)F)ccc32)O1,6,·,·,·,-1,15*,0,7
